From PubChem BioAssay
Sampled rows, rich in hits. Any-hit rate of the full collection: about 2.7%.
RBBP9 inh: inhibitors of human serine hydrolase RBBP9; O75884; recombinant RBBP9, FP-Rh probe fluorescence polarization; inhibition, % at 7.94 µM; 220,000 tested, 0.2% active;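 active = inhibition above the campaign mean of all tested compounds plus 3 SD, cut at about 14% in these data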;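 note: plate controls were DMSO wells with RBBP9 for no effect and wells lacking RBBP9 protein for full effect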
Target sequence (O75884 whole entry, looked up): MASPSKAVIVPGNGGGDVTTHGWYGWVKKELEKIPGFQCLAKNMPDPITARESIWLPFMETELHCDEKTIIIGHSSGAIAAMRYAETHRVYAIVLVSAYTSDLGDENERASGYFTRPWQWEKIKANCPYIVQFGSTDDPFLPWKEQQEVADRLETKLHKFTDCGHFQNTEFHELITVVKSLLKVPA
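Material: RBBP9 protein. Amount: RBBP9 at 2.5 µM in dispensed solution, before mixing. Schedule: 30 min then 45 min, 25 °C. Medium: Tris buffer pH 8.0, NaCl, Pluronic. Measured by: fluorescence polarization. Measure: percent inhibition from mP, scaled between DMSO and no-protein wells. Replication: one well per compound.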
TNF necrop inh: blocks TNF-alpha induced death of Jurkat FADD-/- cells; 220,000 tested, 0.068% active; AID 463075; Jurkat FADD-/- TNF necroptosis rescue, ATP luminescence, 24 h; 0 = TNF only, 100 = no-TNF cells; activation (protection from cell death), % at 10 µM;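 active = activation, meaning protection from cell death, of at least 50% relative to plate controls; inactive = activation below 50%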;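 note: necroptosis triggered by 40 ng/mL TNF-alpha added together with compound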
PfM18AAP inh-1: blocks P. falciparum M18 aspartyl aminopeptidase; AID 1822; inhibition, % at 7.35 µM; recombinant PfM18AAP, H-Glu-NHMec fluorogenic cleavage; 290,000 tested, 1.2% active;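 active = inhibition above the campaign mean inhibition over all tested compounds plus 3 SD, cut at about 28% in these data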;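 note: 0% = plate median of test compound wells and 100% = 2 mM ZnCl2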
zVAD death inh: blocks zVAD induced death of L929 cells | viability rescue, % at 10 µM | 220,000 tested, 0.38% active | L929 zVAD necroptosis rescue, ATP luminescence, 24 h; with zVAD 60 µM;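 active = activation, scaled between plate controls, above about 75%, limit read from the data; inactive = activation under that limit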;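 note: 0% = zVAD with DMSO and 100% = DMSO alone without zVAD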
Wee1 stabilizer: inhibitors of human Wee1 degradation | P30291 | HeLa Luc-Wee1K328M stability, luciferase luminescence; 100% = proteasome inhibitor MG132 effect | reporter increase, % at 5 µM | 220,000 tested, 1.2% active | AID 1321;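 active = activation above the mean of all tested compounds plus 3 SD, set per screening run, cut at about 8.8% in these data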;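 note: cells exposed to compound for 20 h before luminescence read; 0% = DMSO alone and 100% = MG132 at 30 µM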
p97 ATPase inh: blocks human p97 ATPase activity; P55072; recombinant p97 ATPase, Kinase-Glo ATP luminescence, 3 h; inhibition, % at 8 µM; 220,000 tested, 0.42% active; in the data active = inhibition above about 15%;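 note: 0% = DMSO vehicle and 100% = wells lacking enzyme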
PfM18AAP inh-2: confirmation of Plasmodium falciparum M18 aspartyl aminopeptidase inhibitors. 2,400 tested, 28% active. inhibition, % at 7.35 µM. recombinant PfM18AAP, H-Glu-NHMec fluorogenic cleavage. shares compounds with PfM18AAP inh-1;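 active = mean inhibition over replicate wells above the hit cutoff set for the earlier primary screen, cut at about 29% in these data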;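 note: 0% = median of test compound wells and 100% = 2 mM ZnCl2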
CTSL1 counter: counter-screen for PFM18AAP inhibitors: confirmation of human cathepsin L inhibitors | shares compounds with PfM18AAP inh-1 | purified cathepsin L1, Z-Leu-Arg-MCA fluorescence | inhibition, % at 5.96 µM | 2,400 tested, under 10 active;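 active = average inhibition across replicates above the hit cutoff set in the earlier primary screen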;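 note: 0% = median of test compound wells and 100% = Z-Phe-Ala-diazomethylketone 1 µM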
Target sequence (P07711 whole entry, looked up): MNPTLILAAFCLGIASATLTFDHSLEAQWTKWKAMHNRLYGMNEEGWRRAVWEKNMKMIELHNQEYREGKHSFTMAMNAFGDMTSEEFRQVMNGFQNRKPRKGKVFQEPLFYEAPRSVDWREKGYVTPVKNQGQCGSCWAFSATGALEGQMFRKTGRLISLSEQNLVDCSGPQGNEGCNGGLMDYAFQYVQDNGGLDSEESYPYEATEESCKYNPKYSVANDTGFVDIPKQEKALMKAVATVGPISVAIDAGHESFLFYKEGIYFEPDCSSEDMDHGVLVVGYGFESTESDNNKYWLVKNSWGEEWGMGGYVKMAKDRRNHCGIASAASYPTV
Numbers without * were called inactive; . = no result shown.

SMILES	RBBP9 inh	TNF necrop inh	PfM18AAP inh-1	zVAD death inh	Wee1 stabilizer	p97 ATPase inh	PfM18AAP inh-2	CTSL1 counter
O=c1nc(N/N=C/C=C/c2ccccc2)cn[nH]1	0.8	0.9	41.2*	-0.1	3.6	1.0	-1.2	3.6
O=C(O)c1ccc(-n2c(O)c(C=C3N=c4ccccc4=N3)sc2=S)cc1	-2.3	1.4	51.0*	-0.3	5.6	9.5	-46.2	0.8
NC(=S)NNc1ccnc2cc(Cl)ccc12	0.5	0.3	54.9*	23.1	0.8	-0.6	28.1*	4.0
Cc1nnc(N/N=C\c2ccc(-c3cccc(C(=O)O)c3)o2)n1N	-3.5	-1.8	51.4*	0.4	-0.9	7.8	4.6	-1.9
CSCCC(NS(=O)(=O)/C=C/c1ccccc1)C(=O)NCCc1ccc(S(N)(=O)=O)cc1 (centres undefined)	-3.1	0.4	-9.0	0.8	1.7	0.1	.	.
COc1ccc(NC(=O)C/C(C)=N/NC(=O)c2ccccn2)c(OC)c1	.	.	5.0	.	.	.	.	.
CC(=O)Oc1cccc(N2C(=O)c3ccc(C(=O)O)cc3C2=O)c1	-9.5	0.1	-3.7	0.1	-2.3	-3.9	.	.
O=C1C(C=Nc2ccccc2O)=C(O)c2ccccc21	-15.3	-0.2	15.3	1.6	2.8	-8.0	.	.
O=C1CC(NNC(=O)c2cccc(F)c2)C(=O)N1 (centres undefined)	-1.1	1.6	1.9	0.7	0.5	3.7	.	.
C=CCn1c2ccccc2c2n[nH]c(=S)nc21	.	.	40.0*	.	.	.	-13.2	-2.2
CC1Sc2ccc(C(=O)O)cc2NC1=O (centres undefined)	-3.8	0.6	44.4*	-0.4	-0.8	-4.3	-59.8	-8.9
CC(=O)c1sc(NC(=O)c2ccc(Cl)cc2)nc1C	-8.0	1.3	-5.0	-0.7	1.4	-3.1	.	.
O=c1nc(N/N=C/c2c[nH]c3ccccc23)cn[nH]1	1.1	-5.0	40.2*	-0.5	-4.0	4.1	0.5	-3.2
Oc1ccc(N2CCN(c3ncnc4sc5c(c34)CCC5)CC2)cc1	0.5	-4.8	38.8*	0.5	-3.6	-0.1	3.0	-1.0
COc1ccc(C(O)(C(=O)NNc2ccc(C)cc2)c2cccs2)cc1 (centres undefined)	3.9	-1.3	41.7*	-0.1	-2.3	3.3	-47.0	-0.8
CCOc1ccc(Nc2nc(NCc3ccco3)nc(N)c2[N+](=O)[O-])cc1	-9.8	-0.5	0.4	-0.8	2.5	-7.9	.	.
O=C(NCCc1ccccc1)C1COc2ccccc2O1 (centres undefined)	.	.	-2.4	.	.	.	.	.
O=C(Cc1ccccc1)N/N=C/c1ccc(OCC(=O)Nc2ccccc2)cc1	-10.4	1.1	-1.4	1.9	6.3	1.4	.	.
CCOC(=O)/C=C/C(=O)Nc1nccs1	-6.7	10.0	-9.4	60.3	-1.9	1.0	.	.
Cn1c(=O)c(=O)n(C)c2cc(S(=O)(=O)N3CCCC3C(=O)NCc3cccnc3)ccc21 (centres undefined)	4.2	2.0	2.7	0.8	-4.6	6.8	.	.
COC(=O)c1cccc(N(CC(=O)NC2CCCC2)C(=O)CNC(=O)c2cccs2)c1	.	.	-5.4	.	.	.	.	.
Cc1ccc(-c2n[nH]c(=S)n2/N=C/c2ccc(C(=O)O)cc2)cc1	.	.	36.4*	.	.	.	9.7	-3.7
N#Cc1ccccc1NCc1ccccc1	-3.9	-0.4	-0.1	-0.1	-0.1	1.3	.	.
CC(C)c1ccccc1-n1c(SCc2cc(=O)oc3ccc4ccccc4c23)nnc1-c1cccnc1	-11.7	-9.4	2.9	-0.4	-1.8	-0.2	.	.
CCOC(CNC(=O)c1ccc2c(c1)ncn2-c1cccc(F)c1)OCC	-3.5	1.4	-2.4	68.9	-2.1	-1.8	.	.
SMILES	RBBP9 inh	TNF necrop inh	PfM18AAP inh-1	zVAD death inh	Wee1 stabilizer	p97 ATPase inh	PfM18AAP inh-2	CTSL1 counter
COc1ccc(/C=N/NC(=O)C(=O)N2CCCCCC2)cc1	.	.	-1.1	.	.	.	.	.
Cc1cc(C)n2nc(SCC(=O)Nc3ccccc3)nc2n1	-1.4	1.7	-16.4	-0.6	4.6	-2.1	.	.
Cc1[nH]n(-c2cccc3ccccc23)c(=O)c1/C=N/c1sc2c(c1C#N)CCC2	-2.3	0.9	13.9	-0.3	-3.4	1.8	.	.
O=C(CP(=O)(c1ccccc1)c1ccccc1)Nn1cnnc1	2.2	0.1	34.5*	1.4	-1.3	1.3	49.1*	5.2
CN(CC(=O)Nc1n[nH]c(=S)s1)S(=O)(=O)c1cccc2cccnc12	.	.	51.5*	.	.	.	20.8	-0.1
CCCOC(=O)Nc1ccc(S(=O)(=O)Nn2cnnc2)cc1	-3.9	-1.2	48.4*	-0.1	0.9	-4.2	51.4*	-4.0
Cc1ccc(C)c(NC(=O)NNC(=O)c2cc3occc3[nH]2)c1	.	.	49.2*	.	.	.	28.7*	-2.6
CSc1ccc(CN2CCN(C(C)C)C(CCO)C2)cc1 (centres undefined)	-2.2	0.6	-16.4	-0.4	-1.7	-2.0	.	.
Cc1cc(C)cc(Nc2ccc(C(=O)O)cc2N)c1	6.2	1.4	41.5*	1.0	1.0	2.0	-21.4	-3.1
COc1ccc(-n2c(O)c(/C=N/Nc3nc(C)cc(C)n3)c3ccccc3c2=O)cc1OC	3.8	-8.5	34.4*	41.4	-1.7	7.8	-7.2	-0.1
Cc1ccc(NC(=O)CSc2nsc(SCC(=O)Nc3ccc(C)cc3C)c2C#N)c(C)c1	-11.1	0.3	-0.3	0.2	3.6	-4.7	.	.
CCOc1ccc(N(Cc2ccc(C(=O)O)cc2)S(=O)(=O)c2ccc(C)cc2)cc1	.	.	4.8	.	.	.	.	.
CC(=O)N1CCOc2ccc(S(=O)(=O)NC(C)c3ccccc3)cc21 (centres undefined)	.	.	0.4	.	.	.	.	.
Cn1c(=O)c2c(ncn2CC(O)CNc2ccc(F)cc2)n(C)c1=O (centres undefined)	0.5	2.0	8.4	0.3	1.1	10.8	.	.
O=C(CCc1ccc(O)c(O)c1)NNC(=S)NCCc1ccccc1	-0.8	1.7	68.4*	0.4	0.7	2.6	30.4*	-0.6
Oc1ccc(/C=N/Nc2nccnc2Cl)c(O)c1	-4.4	-19.0	35.3*	6.9	10.1*	-5.3	-6.9	3.0
O=C(NNc1cccc(Cl)n1)Nc1cccc(C(F)(F)F)c1	-1.8	3.9	54.0*	1.1	-2.6	-0.9	37.0*	0.9
O=C(Nn1cnnc1)c1ccccc1Cl	.	.	55.4*	.	.	.	40.0*	-0.8
O=[N+]([O-])c1cc([N+](=O)[O-])c2nonc2c1Nc1ccc(O)cc1	.	.	-0.6	.	.	.	.	.
CCCn1c(SCC(=O)NCc2ccc(F)cc2)n[nH]c1=O	-3.1	-0.5	-3.1	-0.1	0.3	-0.9	.	.
COc1ccc(/C(C)=N/Nc2nc3ccccc3nc2C)cc1	-7.6	-10.5	55.8*	0.3	1.7	3.9	-13.7	3.5
CCOC(=O)c1c(NC(=O)C2CCCO2)sc(C)c1C (centres undefined)	-9.1	0.2	-7.4	-0.1	0.3	-0.6	.	.
CCn1cc(C(=O)N(C)CC(OC)OC)c(=O)c2cc(S(=O)(=O)N3CCOCC3)ccc21	.	.	2.5	.	.	.	.	.
